# This is a sample that favours compounds with a hit; in the whole collection about 4.7% have one here.
# RGS4 block: human RGS4 inhibition. P49798. HEK293 M3R/RGS4 inducible, Fluo-4 calcium flux; stronger effect = higher value; triggered by carbachol at its EC20. B-score at 10 µM. 0.45% of 310,000 active. AID 463165;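 active = B-score, a plate-corrected calcium signal, over three deviations above library mean, with baseline fluorescence within five deviations of library mean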;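 also: RGS4 expression induced by doxycycline in cells with stable M3 receptor; B-score is computed from the integrated fluorescence ratio over baseline after carbachol; higher B-score means a larger calcium signal and so more RGS4 inhibition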
# KCC2 mod: modulators of human KCC2 chloride dependent transport. B-score of Tl+ flux slope (higher = more flux/activation; lower = inhibition) at 10 µM. 2.2% of 190,000 active. Q9H2X9. AID 1456. KCC2 cells, thallium flux FluoZin-2 fluorescence;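 active = thallium flux slope and its plate-corrected score both differing from the plate sample mean at a set confidence after two filtering rounds, in either direction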;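 also: slope of fluorescence scaled to starting intensity during 10 to 20 s after thallium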
# Target sequence (Q9H2X9 whole entry, looked up): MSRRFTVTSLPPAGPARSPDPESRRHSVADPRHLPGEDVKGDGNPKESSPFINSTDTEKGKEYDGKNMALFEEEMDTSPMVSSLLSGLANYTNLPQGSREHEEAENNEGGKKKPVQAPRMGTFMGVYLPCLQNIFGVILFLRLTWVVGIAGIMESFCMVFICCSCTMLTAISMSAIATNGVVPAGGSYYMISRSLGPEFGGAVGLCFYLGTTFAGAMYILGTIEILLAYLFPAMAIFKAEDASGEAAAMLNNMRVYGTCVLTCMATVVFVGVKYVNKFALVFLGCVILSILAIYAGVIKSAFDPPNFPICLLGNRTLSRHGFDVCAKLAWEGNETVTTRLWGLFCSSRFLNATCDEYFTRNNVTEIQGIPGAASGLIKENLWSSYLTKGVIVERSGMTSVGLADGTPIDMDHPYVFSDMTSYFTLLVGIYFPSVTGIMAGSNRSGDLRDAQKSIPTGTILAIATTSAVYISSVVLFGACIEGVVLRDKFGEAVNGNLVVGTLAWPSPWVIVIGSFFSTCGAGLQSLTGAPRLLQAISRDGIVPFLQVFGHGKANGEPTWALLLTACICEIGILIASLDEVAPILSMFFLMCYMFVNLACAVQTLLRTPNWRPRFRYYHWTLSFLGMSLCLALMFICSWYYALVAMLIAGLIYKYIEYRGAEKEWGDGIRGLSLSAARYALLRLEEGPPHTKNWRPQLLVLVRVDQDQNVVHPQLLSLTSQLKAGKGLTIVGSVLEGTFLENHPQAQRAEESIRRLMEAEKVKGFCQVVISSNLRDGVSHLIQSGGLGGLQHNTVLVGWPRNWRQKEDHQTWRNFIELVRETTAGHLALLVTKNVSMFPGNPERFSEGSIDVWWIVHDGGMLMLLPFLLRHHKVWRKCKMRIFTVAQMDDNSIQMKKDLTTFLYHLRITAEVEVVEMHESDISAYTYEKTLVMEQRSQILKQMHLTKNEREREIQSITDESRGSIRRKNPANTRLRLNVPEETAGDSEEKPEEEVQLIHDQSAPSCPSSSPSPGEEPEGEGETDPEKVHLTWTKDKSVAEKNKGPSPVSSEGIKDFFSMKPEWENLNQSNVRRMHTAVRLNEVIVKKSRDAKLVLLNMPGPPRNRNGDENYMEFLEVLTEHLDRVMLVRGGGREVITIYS
# RGS4 pot: RGS4 potentiation or activation. 0.92% of 310,000 active. B-score at 10 µM. HEK293 M3R/inducible RGS4, carbachol calcium flux Fluo4; stronger effect = lower value;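 active = B-score of the integrated calcium signal more than 4 SD below the library mean, with starting fluorescence not abnormally high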;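 also: negative B-score means reduced calcium response which marks RGS4 activation or potentiation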
#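 Test system: HEK293 cells with stable M3R and inducible RGS4; also added: carbachol at ECmax as muscarinic agonist stimulus; schedule: dye loading 30 min 37 °C, buffer rest 30 min RT; technique: kinetic calcium fluorescence imaging with Fluo4-AM dye, 2 µM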
# MrgX1 allo act: allosterically activates human MrgX1 receptor signaling; MrgX1-HEK293, Fluo-4 calcium flux, FDSS; stronger effect = higher value; Q96LB2; 0.63% of 310,000 active; B-score at 10 µM;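 active = plate-corrected calcium response at least 3 library SD above typical, normal starting fluorescence, not activating the receptor alone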;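 also: compound read alongside a low EC10 to EC30 dose of BAM8-22 agonist; peak minus trough fluorescence over baseline measured at the second addition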
# MrgX1 ag: agonists of human MrgX1 receptor | Q96LB2 | MrgX1-HEK293 cells, Fluo-4 calcium fluorescence, agonist mode; stronger effect = higher value | B-score at 10 µM | 0.44% of 310,000 active | AID 588627;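 active = calcium response B-score plate-corrected fluorescence ratio at least 3 library SD, with starting fluorescence B-score inside 5 SD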
#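 Material: MrgX1-expressing HEK293 cells; input: 15,000 cells per well; doses: test compound given as first of three sequential additions; schedule: overnight plating before 1 h dye loading; technique: Fluo-4 NW calcium-flux fluorescence, kinetic read; evaluation: baseline-normalised fluorescence change ratio, B-scored; control set: plate-wise positive and negative controls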
# MrgX1 antagonist: human MrgX1 receptor antagonism, primary screen; Q96LB2; MRGX1-HEK293 calcium flux, Fluo-4, BAM8-22 antagonism; stronger effect = lower value; B-score at 10 µM; 1.3% of 310,000 active; AID 588676;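 active = calcium-response B-score plate-corrected more than 3 library SD below zero, starting fluorescence within 5 deviations, no agonist response on first addition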;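 also: peak minus trough fluorescence over baseline after final BAM8-22 challenge near maximal dose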
# RGS4 act valid: RGS4 activation, validation assay | shares compounds with RGS4 pot | HEK293 M3R/RGS4 inducible, carbachol calcium flux Fluo4 | inhibition, % at 10 µM | 89% of 1,100 active | AID 602282;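 active = inhibition above 3 SD of the buffer control wells, cut at about 41% in these data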;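 also: signal is the integrated peak-minus-minimum Fluo4 fluorescence over baseline ratio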
# RGS4 act ctr: RGS4 activator counter-screen hit in non-induced cells; shares compounds with RGS4 pot; HEK293 M3R non-induced RGS4, Fluo4 calcium flux; after carbachol challenge at its EC90; inhibition, % at 10 µM; 82% of 1,100 active; AID 602283;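 active = inhibition exceeding 3 SD of buffer-only control wells, cut at about 26% in these data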;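 also: percent drop in integrated peak-minus-baseline over baseline Fluo4 ratio after carbachol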
# Starred values were filed as active, the others as inactive; i = inactive; · = no result shown.
SMILES,RGS4 block,KCC2 mod,RGS4 pot,MrgX1 allo act,MrgX1 ag,MrgX1 antagonist,RGS4 act valid,RGS4 act ctr
CC(C)CCN1C(=O)c2cccc3c(N)ccc(c23)C1=O,i,·,-7.8*,i,i,i,99*,95*
Cc1cnc(NC(=O)c2ccc(-c3nc4ccccc4s3)o2)s1,i,·,-9.7*,i,i,i,79*,32*
CSc1ccc(S(=O)(=O)N2CCN(Cc3ccc4c(c3)OCO4)CC2)cc1,i,0.078,-9.9*,i,i,i,92*,91*
CCOc1c2ccccc2nn1CCO,·,·,·,i,i,i,·,·
COc1ccc(CC(=O)NCc2nnc(SCc3ccc([N+](=O)[O-])cc3)n2C)cc1,i,-0.11,i,i,i,i,·,·
COCCOC(=O)c1c(C)oc2ccc(OC(=O)c3c(OC)cccc3OC)cc12,i,-1.2,-7.7*,i,i,i,93*,57*
O=C(NNC(=S)NC(=O)c1cccc([N+](=O)[O-])c1)c1ccc(O)cc1,i,·,i,i,i,i,·,·
Cc1ccc(OCc2cc(C(=O)N3CCc4sccc4C3)no2)cc1C,i,·,-7.7*,i,i,i,81*,44*
CCOC(=O)CSc1nc2ccc(N)cc2s1,i,0.15,i,i,i,i,·,·
Cc1ccsc1C(=O)N1CCCC(N2CCN(c3cccc(Cl)c3)CC2)C1 (configuration not stated),i,·,i,i,i,i,·,·
COCCOC(=O)c1c(C)oc2ccc(OC(=O)c3ccc4c(c3)OCO4)cc12,i,-0.46,-8.4*,i,i,i,90*,59*
COc1cccc(-c2nc3c(c(SCC(=O)N4CCOCC4)n2)Cc2c(CO)cnc(C)c2O3)c1,i,·,-8.1*,i,i,i,40*,84*
COC(=O)c1ccccc1NC(=O)CSc1nnc(-c2cccnc2)o1,i,·,i,i,i,i,·,·
Cc1ccccc1-c1n[nH]c(=S)n1/N=C/C=C/c1ccco1,i,1.2,-8*,i,i,i,89*,44*
COc1ccccc1C(=O)NCC1CCN(c2ccc(S(=O)(=O)N3CCOCC3)cc2)CC1,i,1.3,-7.8*,i,i,i,93*,86*
CC(=O)C1=C(O)C(=O)N(c2ccccn2)C1c1cccc(F)c1 (configuration not stated),i,·,i,i,i,i,·,·
CCOc1ccc(CNCc2cccnc2)cc1,i,0.25,i,i,i,i,·,·
CCCC(=O)NC(=S)Nc1cccc(Cl)c1N1CCCCC1,i,·,-8.9*,i,i,i,94*,64*
CCN1CCN(CCCNC(=O)c2ccc3c(c2)N(Cc2ccccc2)CCS3)CC1,i,·,i,i,i,i,·,·
O=c1cc(-c2c(F)c(F)c(F)c(F)c2F)oc2ccccc12,i,-0.76,i,i,i,i,·,·
O=C(c1cccc([N+](=O)[O-])c1)N1CC2C3C=CC(C3)C2C1 (configuration not stated),i,-0.31,i,i,i,i,·,·
CC(C)(C)c1ccc(-n2ncc3c2CCCC3NC(=O)CCN2CCCC2=O)cc1 (configuration not stated),i,·,i,i,i,i,·,·
C/C(=N\NC(=O)c1ccc(CN2CCc3ccccc3C2)cc1)c1ccccc1O,i,-2.3,-14*,i,i,-5*,94*,96*
O=c1c2ccccc2[nH]c(=S)n1Cc1cccnc1,i,1.7,i,i,i,i,·,·
Fc1ccccc1Nc1nc2ccccc2o1,i,·,i,i,i,i,·,·
SMILES,RGS4 block,KCC2 mod,RGS4 pot,MrgX1 allo act,MrgX1 ag,MrgX1 antagonist,RGS4 act valid,RGS4 act ctr
COc1cc2[nH]c(=S)n(Cc3ccccc3)c(=O)c2cc1OC,i,2.4,i,i,i,i,·,·
CCOC(=O)c1[nH]c2ccc(Br)cc2c1NC(=O)CCN1CCCC(C)(C)C1,i,0.08,-14*,i,i,i,94*,74*
COc1ccc(C(=O)[C@@H]2CC[C@](C)(C(=O)O)C2(C)C)cc1,i,·,i,i,i,i,·,·
O=C(Nc1ccccc1Oc1ccccc1)C1=COCCO1,i,·,i,i,i,i,·,·
O=c1c2c(nc3n1CCCCC3)-c1ccccc1CC21CCCCC1,i,0.91,-16*,i,i,i,90*,79*
Cn1c(N2CCN(C(=O)Nc3ccc(F)cc3)CC2)nc2ccccc21,i,-0.44,i,i,i,i,·,·
CC(C)C1=CC(=Nc2ccc(S(N)(=O)=O)cc2)C=C(C(C)C)C1=O,i,·,i,i,i,i,·,·
CCOc1ccc2oc(C(=O)N3CCN(c4ccccc4OCC)CC3)c(C)c2c1,i,·,-10*,i,i,i,92*,79*
CN(CC(=O)Nc1ccc(C#N)cc1)Cc1ccc(Cl)c(Cl)c1,i,-1.2,-8.7*,i,i,i,92*,95*
O=C1NC2(CCCCCC2)N=C1c1ccc(F)cc1,i,0.9,i,i,i,i,·,·
N#Cc1ccccc1OCCCN1CCC(Cc2ccccc2)CC1,i,·,-8.7*,i,i,i,82*,39*
CCOC(=O)CC1=C(C(=O)OCC)C(c2ccc(C)o2)C(C#N)=C(N)O1 (configuration not stated),i,·,i,i,i,i,·,·
c1ccc(-c2nc(N3CCCCCC3)nc(-n3ccnc3)n2)cc1,i,-0.027,-8.7*,i,i,i,92*,61*
CCOc1ccc(CN(C)C(=O)CNC(=O)c2ccc3ccccc3c2)cc1OC,i,·,i,i,i,i,·,·

# Assay outcomes from PubChem.
